Source: ChEMBL document CHEMBL1132564, “Antitumor benzothiazoles. 7. Synthesis of 2-(4-acylaminophenyl)benzothiazoles and investigations into the role of acetylation in the antitumor activities of the parent amines” (J Med Chem, 1999)

Assays:
U-251 = assay: In vitro antitumor activity against CNS cancer U251 cell lines by 6-day assay; assay type: functional; conditions: Homo sapiens, U-251, 144 h
Summary of the method: (§1)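 NCI 60-cell-line panel, sulforhodamine B protein stain. Seeding density set per line's growth; 24 h drug-free incubation, then test agent at five 10-fold dilutions up to 10^-4 M for 6 days of exposure. Growth inhibition derived from change in protein-stain optical density; log GI50 reported.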

K562 = assay: In vitro antitumor activity against Leukemia K-562 cell lines by 6-day assay; assay type: functional; conditions: Homo sapiens, K562, 144 h; summary of the method: as §1
HCT-116 = assay: In vitro antitumor activity against colon cancer HCT116 cell lines by 6-day assay; assay type: functional; conditions: Homo sapiens, HCT-116, 144 h; summary of the method: as §1
EKVX = assay: In vitro antitumor activity against Non-small cell lung cancer EKVX cell lines by 6-day assay; assay type: functional; conditions: Homo sapiens, 144 h; summary of the method: as §1
SW-620 = assay: In vitro antitumor activity against colon cancer SW-620 cell lines by 6-day assay; assay type: functional; conditions: Homo sapiens, SW-620, 144 h; summary of the method: as §1
M14 = assay: In vitro antitumor activity against melanoma M14 cell lines by 6-day assay; assay type: functional; conditions: Homo sapiens, M14, 144 h; summary of the method: as §1
NCI-H23 = assay: In vitro antitumor activity against Non-small cell lung cancer NCI-H23 cell lines by 6-day assay; assay type: functional; conditions: Homo sapiens, NCI-H23, 144 h; summary of the method: as §1
SR = assay: In vitro antitumor activity against Leukemia SR cell lines by 6-day assay; assay type: functional; conditions: Homo sapiens, 144 h; summary of the method: as §1
SF-295 = assay: In vitro antitumor activity against CNS cancer SF-295 cell lines by 6-day assay; assay type: functional; conditions: Homo sapiens, SF-295, 144 h; summary of the method: as §1
SNB-19 = assay: In vitro antitumor activity against CNS cancer SNB-19 cell lines by 6-day assay; assay type: functional; conditions: Homo sapiens, SNB-19, 144 h; summary of the method: as §1
HOP-92 = assay: In vitro antitumor activity against Non-small cell lung cancer HOP92 cell lines by 6-day assay; assay type: functional; conditions: Homo sapiens, HOP-92, 144 h; summary of the method: as §1
786-0 = assay: In vitro antitumor activity against Renal cancer 786-0 cell lines by 6-day assay; assay type: functional; conditions: Homo sapiens, 786-0, 144 h; summary of the method: as §1
A549 = assay: In vitro antitumor activity against Non-small cell lung cancer A549/ATCC cell lines by 6-day assay; assay type: functional; conditions: Homo sapiens, A549, 144 h; summary of the method: as §1
OVCAR-5 = assay: In vitro antitumor activity against Ovarian cancer OVCAR-5 cell lines by 6-day assay; assay type: functional; conditions: Homo sapiens, OVCAR-5, 144 h; summary of the method: as §1
HCT-15 = assay: In vitro antitumor activity against colon cancer HCT-15 cell lines by 6-day assay; assay type: functional; conditions: Homo sapiens, HCT-15, 144 h; summary of the method: as §1
NCI [1] = assay: In vitro antitumor activity against carcinoma cell lines by 2-day assay; assay type: functional, Homo sapiens
Summary of the method: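 NCI panel sulforhodamine B assay: line-specific seeding, 24 h drug-free, then five 10-fold dilutions (top 10^-4 M) for 2 days; growth inhibition from protein-stain optical density change; mean log GI50 across panel.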

HT-29 = assay: In vitro antitumor activity against colon cancer HT-29 cell lines by 6-day assay; assay type: functional; conditions: Homo sapiens, HT-29, 144 h; summary of the method: as §1
HCC 2998 = assay: In vitro antitumor activity against colon cancer HCC2998 cell lines by 6-day assay; assay type: functional; conditions: Homo sapiens, HCC 2998, 144 h; summary of the method: as §1
MDA-MB-468 = assay: In vitro antitumor activity against MDA-468 carcinoma cell line.; assay type: functional, cell-based; conditions: Homo sapiens
Summary of the method: (§2)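 MTT assay, 7-day format: 250–300 cells/well, adhered 24 h drug-free, then compound 1 pM–100 μM (n = 8), final DMSO <0.25%; RPMI 1640/10% FCS, 37 °C, 5% CO2. MTT added after exposure, 4 h, formazan dissolved in DMSO–glycine (4:1), absorbance 550 nm.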

SK-MEL-28 = assay: In vitro antitumor activity against melanoma SK-MEL-28 cell lines by 6-day assay; assay type: functional; conditions: Homo sapiens, SK-MEL-28, 144 h; summary of the method: as §1
MOLT-4 = assay: In vitro antitumor activity against Leukemia MOLT-4 cell lines by 6-day assay; assay type: functional; conditions: Homo sapiens, MOLT-4, 144 h; summary of the method: as §1
ACHN = assay: In vitro antitumor activity against Renal cancer ACHN cell lines by 6-day assay; assay type: functional; conditions: Homo sapiens, 144 h; summary of the method: as §1
SNB-75 = assay: In vitro antitumor activity against CNS cancer SNB-75 cell lines by 6-day assay; assay type: functional; conditions: Homo sapiens, SNB-75, 144 h; summary of the method: as §1
NCI [2] = assay: In vitro antitumor activity against carcinoma cell lines by 6-day assay; assay type: functional, Homo sapiens; summary of the method: as §1
RXF 393 = assay: In vitro antitumor activity against Renal cancer RXF393 cell lines by 6-day assay; assay type: functional; conditions: Homo sapiens, RXF 393, 144 h; summary of the method: as §1
MCF7 = assay: In vitro antitumor activity against MCF-7 carcinoma cell line.; assay type: functional, cell-based; conditions: Homo sapiens; summary of the method: as §2
IGROV-1 = assay: In vitro antitumor activity against Ovarian cancer IGROV1 cell lines by 6-day assay; assay type: functional; conditions: Homo sapiens, IGROV-1, 144 h; summary of the method: as §1
UACC-257 = assay: In vitro antitumor activity against melanoma UACC-257 cell lines by 6-day assay; assay type: functional; conditions: Homo sapiens, UACC-257, 144 h; summary of the method: as §1
A498 = assay: In vitro antitumor activity against Renal cancer A498 cell lines by 6-day assay; assay type: functional; conditions: Homo sapiens, A498, 144 h; summary of the method: as §1
HL-60 = assay: In vitro antitumor activity against Leukemia HL-60(TB) cell lines by 6-day assay; assay type: functional; conditions: Homo sapiens, HL-60, 144 h
Summary of the method: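 NCI 60-line panel screen using a sulforhodamine B protein-stain read-out. Seeding density is set by each line's growth. After a 24-h drug-free period, compound is added at five 10-fold dilutions up to 10^-4 M. Exposure lasts 6 days, and growth inhibition (GI50) is taken from the change in stain optical density.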

KM12 = assay: In vitro antitumor activity against colon cancer KM12 cell lines by 6-day assay; assay type: functional; conditions: Homo sapiens, KM12, 144 h; summary of the method: as §1
MDA-MB-435 = assay: In vitro antitumor activity against Breast cancer MDA-MB-435 cell lines by 6-day assay; assay type: functional; conditions: Homo sapiens, MDA-MB-435, 144 h; summary of the method: as §1
BT-549 = assay: In vitro antitumor activity against Breast cancer BT-549 cell lines by 6-day assay; assay type: functional; conditions: Homo sapiens, BT-549, 144 h; summary of the method: as §1
UO-31 = assay: In vitro antitumor activity against Renal cancer UO-31 cell lines by 6-day assay; assay type: functional; conditions: Homo sapiens, UO-31, 144 h; summary of the method: as §1
CAKI-1 = assay: In vitro antitumor activity against Renal cancer CAKI-1 cell lines by 6-day assay; assay type: functional; conditions: Homo sapiens, CAKI-1, 144 h; summary of the method: as §1
MDA-N = assay: In vitro antitumor activity against Breast cancer MDA-N cell lines by 6-day assay; assay type: functional; conditions: Homo sapiens, 144 h; summary of the method: as §1
SK-MEL-5 = assay: In vitro antitumor activity against melanoma SK-MEL-5 cell lines by 6-day assay; assay type: functional; conditions: Homo sapiens, SK-MEL-5, 144 h; summary of the method: as §1
SF-268 = assay: In vitro antitumor activity against CNS cancer SF-268 cell lines by 6-day assay; assay type: functional; conditions: Homo sapiens, SF-268, 144 h; summary of the method: as §1
RPMI-8226 = assay: In vitro antitumor activity against Leukemia RPMI-8226 cell lines by 6-day assay; assay type: functional; conditions: Homo sapiens, RPMI-8226, 144 h; summary of the method: as §1
UACC-62 = assay: In vitro antitumor activity against melanoma UACC-62 cell lines by 6-day assay; assay type: functional; conditions: Homo sapiens, UACC-62, 144 h; summary of the method: as §1
CCRF-CEM = assay: In vitro antitumor activity against Leukemia CCRF-CEM cell lines by 6-day assay; assay type: functional; conditions: Homo sapiens, 144 h; summary of the method: as §1
SN12C = assay: In vitro antitumor activity against Renal cancer SN12C cell lines by 6-day assay; assay type: functional; conditions: Homo sapiens, 144 h; summary of the method: as §1
SK-OV-3 = assay: In vitro antitumor activity against Ovarian cancer SK-OV-3 cell lines by 6-day assay; assay type: functional; conditions: Homo sapiens, SK-OV-3, 144 h; summary of the method: as §1
COLO 205 = assay: In vitro antitumor activity against colon cancer COLO 205 cell lines by 6-day assay; assay type: functional; conditions: Homo sapiens, COLO 205, 144 h; summary of the method: as §1
TK-10 = assay: In vitro antitumor activity against Renal cancer TK-10 cell lines by 6-day assay; assay type: functional; conditions: Homo sapiens, TK-10, 144 h; summary of the method: as §1
NCI-H322M = assay: In vitro antitumor activity against Non-small cell lung cancer NCI-H322M cell lines by 6-day assay; assay type: functional; conditions: Homo sapiens, 144 h; summary of the method: as §1
OVCAR-8 = assay: In vitro antitumor activity against Ovarian cancer OVCAR-8 cell lines by 6-day assay; assay type: functional; conditions: Homo sapiens, OVCAR-8, 144 h; summary of the method: as §1
DU-145 = assay: In vitro antitumor activity against Prostate cancer DU145 cell lines by 6-day assay; assay type: functional; conditions: Homo sapiens, DU-145, 144 h; summary of the method: as §1

Nc1ccc(-c2nc3ccccc3s2)cc1Br
GI50 (U-251): 37.2 µM | GI50 (K562): > 100 µM | GI50 (HCT-116): < 0.01 µM | GI50 (EKVX): 81.3 µM | GI50 (SW-620): 45.7 µM | GI50 (M14): 64.6 µM | GI50 (NCI-H23): 28.8 µM | GI50 (SR): 47.9 µM | GI50 (SF-295): 42.7 µM | GI50 (SNB-19): 47.9 µM | GI50 (HOP-92): 40.7 µM | GI50 (786-0): 66.1 µM | GI50 (A549): > 100 µM | GI50 (OVCAR-5): < 0.01 µM | GI50 (HCT-15): 31.6 µM | Mean log GI50 (NCI [1]): -4.67 M | GI50 (HT-29): 24.5 µM | GI50 (HCC 2998): < 0.01 µM | IC50 (MDA-MB-468): < 0.001 µM | GI50 (SK-MEL-28): > 100 µM | GI50 (MOLT-4): 46.8 µM | GI50 (ACHN): 44.7 µM | GI50 (SNB-75): > 100 µM | Mean log GI50 (NCI [2]): -5.01 M | GI50 (RXF 393): 40.7 µM | IC50 (MCF7): < 0.001 µM | GI50 (IGROV-1): < 0.01 µM | GI50 (UACC-257): < 0.01 µM | GI50 (A498): 0.191 µM | GI50 (HL-60): 9.55 µM | GI50 (KM12): 69.2 µM | GI50 (MDA-MB-435): 97.7 µM | GI50 (BT-549): 57.5 µM | GI50 (UO-31): 32.4 µM | GI50 (CAKI-1): > 100 µM | GI50 (MDA-N): > 100 µM | GI50 (SK-MEL-5): 15.8 µM | GI50 (SF-268): 34.7 µM | GI50 (RPMI-8226): > 100 µM | GI50 (UACC-62): < 0.01 µM | GI50 (CCRF-CEM): 40.7 µM | GI50 (SN12C): > 100 µM | GI50 (SK-OV-3): 58.9 µM | GI50 (COLO 205): < 0.01 µM | GI50 (TK-10): < 0.01 µM | GI50 (NCI-H322M): > 100 µM | GI50 (OVCAR-8): 43.7 µM | GI50 (DU-145): > 100 µM
